Experimental data from different studies.
Each line is one published result; the experiments were not run side by side.
CDK4 with cyclin D1: Cyclin-dependent kinase 4, with cyclin D1 (CDK4, Homo sapiens, UniProt P11802)
CDK4 with cyclin D3: Cyclin-dependent kinase 4, with cyclin D3 (CDK4, Homo sapiens, UniProt P11802)
CDK4: Cyclin-dependent kinase 4 (CDK4, Homo sapiens, UniProt P11802)

| Compound | target | assay | conditions | measurement | value |
| --- | --- | --- | --- | --- | --- |
| CNS(=O)(=O)c1ccc(Nc2ncc(C(F)(F)F)c(N3CCC[C@](C)(O)C3)n2)c(C)c1 | CDK4 with cyclin D1 | binding, competition with immobilised ligand | 1 µM | remaining binding | 46% |
| CO[C@@H]1[C@H](N(C)C(=O)c2ccccc2)C[C@H]2O[C@]1(C)n1c3ccccc3c3c4c(c5c6ccccc6n2c5c31)C(=O)NC4 | CDK4 with cyclin D3 | enzyme activity, inhibitor | 1 µM | inhibition | 2% |
| C1=C/COCc2cc(ccc2OCCN2CCCC2)Nc2nccc(n2)-c2cccc(c2)COC/1 | CDK4 with cyclin D3 | binding | 0.1 µM | remaining binding | 25% |
| CN1CCN(C(=O)c2ccc(NC(=O)Nc3ccc(N(C)c4ccnc(Nc5ccc(CS(C)(=O)=O)cc5)n4)cc3)cc2)CC1 | CDK4 | binding | 1 µM | remaining binding | 83% |
| C=CC(=O)N1CCC([C@@H]2CCNc3c(C(N)=O)c(-c4ccc(Oc5ccccc5)cc4)nn32)CC1 | CDK4 with cyclin D3 | enzyme activity, inhibitor | 1 µM | inhibition | 0% |
| CCCCC(=O)Nc1ccc(-c2ccc3ncn(CCC)c(=O)c3c2)cn1 | CDK4 | binding, competition with immobilised ligand | 0.5 µM | remaining binding | 100% |
| C[C@]1(O)CCCN(c2nc(Nc3ccc(S(=O)(=O)N[C@H]4CC[C@H](CN5CCN(c6ccc(C7CCC(=O)NC7=O)cc6F)CC5)CC4)cc3Cl)ncc2C(F)(F)F)C1 (some centres unmarked) | CDK4 with cyclin D1 | binding, competition with immobilised ligand | 1 µM | remaining binding | 91% |
| Cc1ccc(NC(=O)c2ccnc(C(F)(F)F)c2)cc1-c1cc(OCCO)nc(N2CCOCC2)c1 | CDK4 with cyclin D3 | binding | 1 µM | remaining binding | 100% |
| C[C@]1(O)CCCN(c2nc(Nc3ccc(S(=O)(=O)N[C@H]4CC[C@H](CN5CCN(c6ccc(C7CCC(=O)NC7=O)cc6F)CC5)CC4)cc3F)ncc2C(F)(F)F)C1 (some centres unmarked) | CDK4 with cyclin D3 | binding, competition with immobilised ligand | 1 µM | remaining binding | 96% |
| CC#CC(=O)N1CCC[C@H]1c1nc(-c2ccc(C(=O)Nc3ccccn3)cc2)c2c(N)nccn12 | CDK4 with cyclin D3 | enzyme activity, inhibitor | 1 µM | inhibition | 0% |
| COc1ccc2[nH]c3c4[nH]c5ccc(OC)cc5c4c4c(c3c2c1)C(=O)NC4=O | CDK4 with cyclin D1 | binding | 1 µM | remaining binding | 82% |
